Measurements taken from ChEMBL document CHEMBL1157331, “Xenicane-type diterpenes with cytotoxicity from Xenia florida” (J Nat Prod, 2006).
Converted amounts (≈) assume the structure as drawn.

Tests used:
[1] = Cytotoxicity against human Hepa cells after 72 hrs; format: functional; conditions: read-out: ED50 (the source's name)
In short: (§1)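 Methylene blue binding to fixed cell monolayers. 2880 cells/well seeded, 3 h later sample added; samples prepared at […], incubated 37 °C for 3 days. Absorbance read at 650 nm. ED50 is the concentration giving 50% reduction of absorbance versus untreated cells. Mitomycin as positive control.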

WiDr = assay: Cytotoxicity against human WiDr cells after 72 hrs; format: functional, cell-based; conditions: for EC50: read-out: ED50 (the source's name); in short: as §1
KB = assay: Cytotoxicity against human KB cells after 72 hrs; format: functional; conditions: read-out: ED50 (the source's name); in short: as §1

C=C1[C@@H]2[C@H](OC(C)=O)OC=C([C@H](OC(C)=O)[C@@H](C=C(C)C)OC(C)=O)[C@H]2CC/C(C)=C/[C@@H](OC(=O)c2ccccc2)[C@H]1OC(=O)c1ccccc1
EC50 [1]: > 20 µg/mL
EC50 (WiDr): > 20 µg/mL
EC50 (KB): > 20 µg/mL

C=C1C(=O)[C@H](OC(=O)c2ccccc2)/C=C(\C)CC[C@@H]2C([C@H](OC(C)=O)[C@@H](C=C(C)C)OC(C)=O)=CO[C@@H](OC(C)=O)[C@@H]12
EC50 [1]: > 20 µg/mL
EC50 (WiDr): > 20 µg/mL
EC50 (KB): > 20 µg/mL

C=C1[C@@H]2[C@H](OC(C)=O)OC=C([C@H](OC(C)=O)[C@@H](C=C(C)C)OC(C)=O)[C@H]2CC/C(C)=C/[C@@H](OC(=O)c2ccccc2)[C@H]1O [FLORXENILIDE A]
EC50 [1]: > 20 µg/mL
IC50 (WiDr): 4.5 µM
EC50 (WiDr): 2.73 µg/mL (≈ 4.58 µM)
EC50 (KB): > 20 µg/mL

C=C1[C@@H]2[C@H](OC(C)=O)OC=C([C@H](OC(C)=O)[C@@H](C=C(C)C)OC(C)=O)[C@H]2CC[C@]2(C)O[C@H]2[C@@H](OC(=O)c2ccccc2)[C@H]1O [FLORXENILIDE B]
EC50 [1]: 8.03 µg/mL (≈ 13.1 µM)
IC50 (WiDr): 3.7 µM
EC50 (WiDr): 1.88 µg/mL (≈ 3.07 µM)
EC50 (KB): 11.4 µg/mL (≈ 18.6 µM)

CO[C@@]12CC[C@H](OC(C)=O)[C@@](C)(CC[C@@H]3/C(=C\C=C\C(C)(C)O)COC(=O)[C@H]31)C2 [FLORXENILIDE C MONOACETATE]
EC50 [1]: > 20 µg/mL
EC50 (WiDr): > 20 µg/mL
EC50 (KB): > 20 µg/mL

CO[C@@]12CC[C@H](O)[C@@](C)(CC[C@@H]3/C(=C\C=C\C(C)(C)O)COC(=O)[C@H]31)C2 [FLORXENILIDE C]
EC50 [1]: > 20 µg/mL
EC50 (WiDr): > 20 µg/mL
EC50 (KB): > 20 µg/mL

CO[C@@]12[C@H](COC(N)=O)C3=C(C(=O)C(C)=C(N)C3=O)N1C[C@@H]1N[C@@H]12 [MITOMYCIN]
EC50 [1]: 0.04 µg/mL (≈ 0.12 µM)
EC50 (WiDr): 0.35 µg/mL (≈ 1.05 µM)
EC50 (KB): 0.56 µg/mL (≈ 1.67 µM)
